Most compounds without a hit are left out; they make up all but 2.9% or so of the library.
OX1R antag-1: blocks the human orexin 1 receptor | OX1R-expressing cells, FRET antagonist read-out | 330,000 tested, 1.8% active | inhibition, % at 6.6 µM | AID 485270; in the data active = inhibition mostly above about 38%, no sharp cut-off; inactive = mostly below about 40%;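 note: 0% = agonist challenge alone and 100% = reference antagonist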
Target sequence (O43613 whole entry, looked up): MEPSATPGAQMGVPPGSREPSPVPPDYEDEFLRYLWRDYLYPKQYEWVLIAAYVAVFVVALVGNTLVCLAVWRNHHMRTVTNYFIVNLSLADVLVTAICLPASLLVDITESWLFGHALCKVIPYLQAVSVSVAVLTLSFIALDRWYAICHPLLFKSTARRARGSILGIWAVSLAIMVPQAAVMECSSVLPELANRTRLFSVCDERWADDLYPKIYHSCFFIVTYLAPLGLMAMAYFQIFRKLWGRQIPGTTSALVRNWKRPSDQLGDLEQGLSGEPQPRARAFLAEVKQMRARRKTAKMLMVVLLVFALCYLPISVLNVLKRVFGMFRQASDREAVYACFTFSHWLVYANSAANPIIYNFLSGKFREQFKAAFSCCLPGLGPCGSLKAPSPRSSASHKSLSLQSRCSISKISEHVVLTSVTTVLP
CHO-K1 Ca PAM: counter-screen for M1 PAMs: effect in parental CHO-K1 cells; AID 602247; activation, % at 3 µM; ATP EC20, Fluo-8 calcium fluorescence; 0% at ATP EC20, 100% at ATP max; 360,000 tested, 0.02% active;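 active = activation above the run cutoff, the mean activation of all test compounds plus 3 SD, cut at about 40% in these data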;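 note: peak over basal fluorescence ratio in a 140 s read after ATP addition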
CHO-K1 Ca ag: M1 agonist counterscreen hit in parental CHO-K1 cells. 360,000 tested, 0.48% active. activation, % at 3 µM. Fluo-8 calcium fluorescence; scaled to maximal ATP response, vehicle zero; in the data active = activation above about 15%;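 note: untransfected CHO-K1 host cells lacking M1 receptor as counterscreen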
CHO-K1 Ca antag: nonselective inhibitor or artifact in parental CHO-K1 cells | ATP-induced calcium, Fluo-8 fluorescence | 360,000 tested, 0.6% active | inhibition, % at 3 µM | AID 602250;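 active = inhibition above a per-plate cutoff, the plate's mean sample inhibition plus 3 SD, cut at about 24% in these data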;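 note: 0% = DMSO plus EC80 ATP and 100% = DMSO alone without ATP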
CHO parental Ca: counter-screen for OX1R antagonists: effect in parental CHO cells | 330,000 tested, 0.63% active | AID 463079 | parental CHO-K1, ATP-induced calcium, Fluo-8 fluorescence | inhibition, % at 5.6 µM;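 active = inhibition above that plate's mean sample inhibition plus 3 SD, cut at about 26% in these data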;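 note: 0% = ATP-challenged DMSO wells and 100% = DMSO wells without ATP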
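Assay system: untransfected parental CHO cell line. Also added: ATP agonist challenge. Dosing: one dose, 5.6 µM nominal. Measured by: Fluo-8 fluorescence. Read-out: % inhibition. Benchmarks: ATP wells versus no-ATP DMSO wells. Repeats: no replicates.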
OX1R antag-2: human HCRTR1 antagonism; AID 434989; inhibition, % at 5 µM; CHO/OX1R cells, Fluo-8 calcium fluorescence, orexin A; 330,000 tested, 0.43% active; O43613;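 active = inhibition above its plate's threshold, mean inhibition of all tested compounds on the plate plus 3 SD, cut at about 37% in these data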;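 note: 0% = orexin A challenge wells and 100% = SB-334867-A antagonist wells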
* marks the source's active call; other numbers are inactive results.

What do the screens show for `Cc1ccc(C)c(N(C(=O)c2snc(C(N)=O)c2N)C(C(=O)NCC2CCCO2)c2ccc(C)o2)c1` (centres undefined)?
OX1R antag-1: 26; CHO-K1 Ca PAM: 17; CHO-K1 Ca ag: 1; CHO-K1 Ca antag: -12; CHO parental Ca: -16; OX1R antag-2: -17

What do the screens show for `CCc1cc2c(N3CCN(c4ccccc4)CC3)ncnc2s1`?
OX1R antag-1: 31; CHO-K1 Ca PAM: 5; CHO-K1 Ca ag: 6; CHO-K1 Ca antag: 6; CHO parental Ca: 60*; OX1R antag-2: 58*

How did O=c1/c(=C\c2cc([N+](=O)[O-])cc([N+](=O)[O-])c2O)sc2nc3ccccc3n12 do in these assays?
OX1R antag-1: 72*; CHO-K1 Ca PAM: -5; CHO-K1 Ca ag: 1; CHO-K1 Ca antag: -13; CHO parental Ca: 0; OX1R antag-2: 6

How did O=C(NCCCCCCNC(=O)c1ccccc1O)c1ccccc1O do in these assays?
OX1R antag-1: 32; CHO-K1 Ca PAM: -9; CHO-K1 Ca ag: 19*; CHO-K1 Ca antag: 1; CHO parental Ca: 32; OX1R antag-2: 3

How did Cn1c(SCC2CCCO2)nnc1-c1ccc([N+](=O)[O-])cc1 (centres undefined) do in these assays?
OX1R antag-1: 41*; CHO-K1 Ca PAM: 14; CHO-K1 Ca ag: 1; CHO-K1 Ca antag: -17; CHO parental Ca: -22; OX1R antag-2: -8

How did Cc1cc(C)c2c(CN3CCN(CCO)CC3)cc(=O)oc2c1 do in these assays?
OX1R antag-1: 13; CHO-K1 Ca PAM: -7; CHO-K1 Ca ag: -1; CHO-K1 Ca antag: 29*; CHO parental Ca: 0; OX1R antag-2: -1

What do the screens show for `Cc1cc(C(=O)Nc2ccc(N3CCCC3)c(Cl)c2)ccc1[N+](=O)[O-]`?
OX1R antag-1: 55*; CHO-K1 Ca PAM: 9; CHO-K1 Ca ag: 6; CHO-K1 Ca antag: 2; CHO parental Ca: -2; OX1R antag-2: 3

Results for Cc1occc1-c1nnc(SCC(=O)Nc2nc(C(C)(C)C)cs2)o1 ?
OX1R antag-1: 25; CHO-K1 Ca PAM: -10; CHO-K1 Ca ag: 11; CHO-K1 Ca antag: 30*; CHO parental Ca: 36*; OX1R antag-2: 13

How did Cc1cccc([C@@H]2[C@@H]3C(=O)N(Cc4ccccc4)C(=O)[C@@H]3[C@]3(CC(C)C)C(=O)N(c4cccc(F)c4)C(=O)N23)c1 do in these assays?
OX1R antag-1: 26; CHO-K1 Ca PAM: -4; CHO-K1 Ca ag: 0; CHO-K1 Ca antag: 0; CHO parental Ca: -31; OX1R antag-2: -16

Results for O=[N+]([O-])c1nn(-c2ccccc2)n(O)c1=NC1CCN(Cc2ccccc2)CC1 ?
OX1R antag-1: 46*; CHO-K1 Ca PAM: 6; CHO-K1 Ca ag: 0; CHO-K1 Ca antag: 0; CHO parental Ca: 3; OX1R antag-2: -21

Results for CC(=O)N(/N=C1\Sc2ccccc2C1=O)c1ccc(C)cc1C ?
OX1R antag-1: 56; CHO-K1 Ca PAM: -6; CHO-K1 Ca ag: 0; CHO-K1 Ca antag: 4; CHO parental Ca: -9; OX1R antag-2: -15

How did O=C(O)CC(C(=O)OC1CCCCC1)N1CCOCC1 (centres undefined) do in these assays?
OX1R antag-1: 14; CHO-K1 Ca PAM: -13; CHO-K1 Ca ag: 0; CHO-K1 Ca antag: 31*; CHO parental Ca: -4; OX1R antag-2: -16

How did Cc1ccc(S(=O)(=O)CCC(=O)OCc2nnc(-c3ccc([N+](=O)[O-])cc3)o2)cc1 do in these assays?
CHO-K1 Ca PAM: -8; CHO-K1 Ca ag: 5; CHO-K1 Ca antag: -10

What do the screens show for `Cc1cc(/C=C2\C(=N)N3N=C(S(C)(=O)=O)SC3=NC2=O)c(C)n1Cc1ccccc1`?
OX1R antag-1: 58*; CHO-K1 Ca PAM: 23; CHO-K1 Ca ag: 0; CHO-K1 Ca antag: -3; CHO parental Ca: 0; OX1R antag-2: -2

What do the screens show for `O=C(O)CC(CC(=O)N1CCN(C(=O)c2ccco2)CC1)c1ccccc1` (centres undefined)?
OX1R antag-1: 3; CHO-K1 Ca PAM: -10; CHO-K1 Ca ag: 1; CHO-K1 Ca antag: 8; CHO parental Ca: 8; OX1R antag-2: 3

How did CCc1ccccc1NC(=O)Nc1ccc(F)cc1F do in these assays?
OX1R antag-1: 36; CHO-K1 Ca PAM: -8; CHO-K1 Ca ag: 2; CHO-K1 Ca antag: -4; CHO parental Ca: -4; OX1R antag-2: -20

What do the screens show for `Cc1ccc(S(=O)(=O)N2CCN(C(=O)c3cc(S(=O)(=O)N4CCOCC4)c(Cl)cc3Cl)CC2)cc1`?
CHO-K1 Ca PAM: -6; CHO-K1 Ca ag: 0; CHO-K1 Ca antag: -3

What do the screens show for `Cc1ccc(-c2noc(CN(C(=O)CCN3C(=O)c4ccccc4C3=O)C(C)C)n2)cc1`?
OX1R antag-1: 29; CHO-K1 Ca PAM: -11; CHO-K1 Ca ag: -1; CHO-K1 Ca antag: 15; CHO parental Ca: -32; OX1R antag-2: -2

How did COCCn1c(C)cc(C(=O)CN2CCCCC2)c1C do in these assays?
OX1R antag-1: 2; CHO-K1 Ca PAM: 6; CHO-K1 Ca ag: 0; CHO-K1 Ca antag: -10; CHO parental Ca: -22; OX1R antag-2: -13

Results for CCOc1ccc(C(CCc2ccccc2)NC(=O)c2ccccc2OC)cc1OCC (centres undefined) ?
OX1R antag-1: 14; CHO-K1 Ca PAM: -6; CHO-K1 Ca ag: 0; CHO-K1 Ca antag: 3; CHO parental Ca: 24; OX1R antag-2: 47*

How did C[C@H]1CN([C@@H](C)CO)C(=O)Cc2cc(NC(=O)CCC(F)(F)F)ccc2O[C@H]1CN(C)CC1CC1 do in these assays?
OX1R antag-1: 9; CHO-K1 Ca PAM: 3; CHO-K1 Ca ag: 1; CHO-K1 Ca antag: 0; CHO parental Ca: -1; OX1R antag-2: -4

Results for CCCN1C(=O)/C(=C/c2ccc(C)o2)NC1=S ?
OX1R antag-1: 12; CHO parental Ca: -2; OX1R antag-2: -12

How did CCOCCNC(=O)c1ccccc1C(=O)NCCOCC do in these assays?
OX1R antag-1: 3; CHO-K1 Ca PAM: -3; CHO-K1 Ca ag: 0; CHO-K1 Ca antag: 30*; CHO parental Ca: 9; OX1R antag-2: -1

Results for CC(=O)OCCn1c(=O)c2cc3c(=O)n(CCOC(C)=O)c(=O)c3cc2c1=O ?
OX1R antag-1: 68*; CHO-K1 Ca PAM: 21; CHO-K1 Ca ag: 0; CHO-K1 Ca antag: -4; CHO parental Ca: 2; OX1R antag-2: -7

Results for COc1cccc(CNCc2ccc(OC)c3ccccc23)c1OC ?
OX1R antag-1: 6; CHO-K1 Ca PAM: -1; CHO-K1 Ca ag: 23*; CHO-K1 Ca antag: 12; CHO parental Ca: 0; OX1R antag-2: -18

How did Cc1ccc(S(=O)(=O)N2CCOCC2)cc1C(=O)NCc1ccccc1CN1CCCC1 do in these assays?
OX1R antag-1: 4; CHO-K1 Ca PAM: 4; CHO-K1 Ca ag: 0; CHO-K1 Ca antag: -11; CHO parental Ca: -3; OX1R antag-2: -24

How did CC(=O)c1ccc2ccccc2c1OC(=O)c1ccncc1 do in these assays?
CHO-K1 Ca PAM: 9; CHO-K1 Ca ag: 0; CHO-K1 Ca antag: -9

How did COc1ccc(CCC(=O)NNC(=O)c2ccccn2)cc1OC do in these assays?
CHO-K1 Ca PAM: -18; CHO-K1 Ca ag: 0; CHO-K1 Ca antag: 8

What do the screens show for `COCCCN1C(=O)c2ccc(C(=O)NCc3ccco3)cc2C1=O`?
OX1R antag-1: 42*; CHO-K1 Ca PAM: 15; CHO-K1 Ca ag: 1; CHO-K1 Ca antag: 0; CHO parental Ca: -15; OX1R antag-2: -17

From PubChem BioAssay
